Assay outcomes deposited in PubChem by Broad Institute.
Compounds with a hit are over-represented: about 2.7% of the library has one in this group of screens.
CFTR F508del cor: correctors of CFTR F508del function in bronchial epithelial cells. CFBE cells, YFP halide quenching; stimulated with forskolin plus potentiator P3; % fluorescence drop versus neutral controls. activity (quench increase), % at 7.58 µM. 350,000 compounds, 0.36% hits;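 active = mean added fluorescence quench of at least 8% versus neutral control, with both replicates also reaching 8%; inconclusive = only one of the mean or replicate conditions met; inactive = mean below 8% and not both replicates reaching 8%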;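 note: cells transiently co-express mutant CFTR-F508del with the halide-sensitive YFP; corrector assay measuring rescue of mutant channel to the surface after 24 h compound exposure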
Env fusion inh: HIV envelope-mediated fusion inhibition | HeLa-JRFL Env/CEM21 cell fusion, luciferase | AID 651610 | inhibition, % at 12.3 µM | 360,000 compounds, 1.1% hits;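 active = mean replicate inhibition score of at least 50 and every replicate individually at or above 50; inconclusive = only one of the two criteria met; inactive = mean below 50 and not all replicates reaching 50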;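 note: 0% = plate neutral controls and 100% = maraviroc near 300 nM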
S100A4 MyoIIA: inhibitors of human S100A4 binding to myosin IIA peptide | S100A4/TAMRA-MyoIIA peptide fluorescence polarization | inhibition, % at 10.7 µM | 360,000 compounds, 0.14% hits | AID 652163;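 active = mean inhibition of at least 70% across replicates, with every replicate also reaching that level; inconclusive = mean inhibition reaches 70% but some replicates fall short; inactive = mean inhibition below 70%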
Target sequence (P26447 whole entry, looked up): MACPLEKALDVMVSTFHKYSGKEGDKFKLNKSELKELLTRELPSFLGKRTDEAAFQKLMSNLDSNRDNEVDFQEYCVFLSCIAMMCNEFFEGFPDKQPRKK
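Material: human S100A4 monomer with TAMRA-labelled myosin IIA peptide; buffer or medium: HEPES pH 7.2 with CaCl2, KCl, NaCl, DTT, Triton; compound dosing: one concentration per compound; schedule: 5 min incubation before reading; benchmarks: neutral control DMSO, positive control TFP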
E-sel inducer: E-selectin induction on HUVECs | P16581 | HUVEC E-selectin immunofluorescence imaging; normalized: neutral wells 0, TNF-alpha wells 100 | activation, % at 7.58 µM | 260,000 compounds, 0.37% hits | AID 686992;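 active = mean E-selectin-positive cell signal at least 10% of the positive control, reached in at least 60% of replicates, without over 20% cell loss; inconclusive = no rule given, readout overlaps actives, possibly toxicity-flagged; inactive = the rest, including those meeting only one limit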
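Test system: HUVEC; input: 3,000 HUVEC/well; measured by: immunofluorescence imaging; read-out: % PE-positive cells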
FGF22 binding: FGF22 (human) thermal shift binding | 340,000 compounds, 1.5% hits | AID 651658 | activity (Tm shift, normalised), % at 9.99 µM | recombinant FGF22 thermal shift, SYPRO orange fluorescence; percent of sucrose octasulfate shift, DMSO zero | Q9HCT0;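 active = mean Tm shift, scaled 0 neutral to 100 positive control, at about 1.3% or above, every replicate too, limit read from the data; inconclusive = no clear call, values can overlap the other calls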
Target sequence (Q9HCT0 whole entry, looked up): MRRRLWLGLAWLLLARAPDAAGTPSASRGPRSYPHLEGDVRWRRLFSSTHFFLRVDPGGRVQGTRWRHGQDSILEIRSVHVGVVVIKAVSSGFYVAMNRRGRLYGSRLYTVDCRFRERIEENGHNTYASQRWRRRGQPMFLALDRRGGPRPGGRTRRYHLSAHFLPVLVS
The depositor's hits bear a star; ? = inconclusive; · = no result given; ! = not active in a repeat; [ ] = remark or other dose.

SMILES	CFTR F508del cor	Env fusion inh	S100A4 MyoIIA	E-sel inducer	FGF22 binding
COc1ccc(N2C(=O)c3ccccc3NC(=O)C2C(=O)NCCc2ccccc2F)cc1 (stereo not given)	2.1	58.5*	-11.5	?	-0.3
CC(=O)c1cccc(NC(=O)C2=CC(c3ccco3)=NS(=O)(=O)N2C)c1	3.2	0.4	-0.1	·	0.0
CCN(C1CCCCC1)S(=O)(=O)c1ccc(S(=O)(=O)NCc2ccncc2)cc1	·	80.7*	·	·	·
O=[N+]([O-])c1cccc(/C=N/Nc2nc(N3CCOCC3)nc(N3CCOCC3)n2)c1	1.7	-7.2	0.1	·	44.3*
CCc1c(C(=O)OCc2ccccc2)[nH]c(C)c1C	1.2	-50.9	-1.7	·	-0.1
C[C@@H]1CN([C@@H](C)CO)C(=O)c2cccc(NC(=O)Nc3ccccc3)c2O[C@H]1CN(C)Cc1ccc2c(c1)OCO2	0.6	·	0.8	2.6	0.1
Nn1c(SCc2cccc(Oc3ccccc3)c2)nnc1C(F)(F)F	-0.9	28.8	-6.2	-0.3	43.0*
COc1ccc(CC(=O)NC(C)c2nnc(SCC(=O)Nc3ccccc3)n2C)cc1 (stereo not given)	-2.8	-5.7	2.8	-0.6	0.2
CC1CCCC(NC(=O)COC(=O)CCC(=O)c2cccs2)C1C (stereo not given)	-1.5	0.3	-16.4	0.1	0.2
O=c1c2ccccc2nnn1CSc1nc2cc(Cl)ccc2c(=O)n1Cc1ccco1	·	2.2	·	·	·
C[C@@H]1CCCCO[C@@H](CN(C)C(=O)c2ccccc2)[C@@H](C)CN([C@H](C)CO)C(=O)c2cc(NC(=O)NC3CCCCC3)ccc2O1	2.7	3.4[16.7 µM]	-5.2	-0.2	0.1
O=C(Nc1ccc(-c2nnc3n2CCCCC3)cc1)c1cc2ccccc2o1	-1.0	14.3	-5.0	·	43.9*
C/C=C/c1ccc2c(c1)O[C@@H](CN(C)Cc1cccnc1)[C@@H](C)CN([C@@H](C)CO)S2(=O)=O	-4.2	-16.0[16.7 µM]	22.7	-0.2	-0.2
C[C@@H]1CN([C@@H](C)CO)C(=O)c2cc(C#CC3(O)CCCC3)cnc2O[C@@H]1CN(C)C(=O)C1CC1	-0.2	-4.3[16.7 µM]	·	0.9	·
COc1ccc(S(=O)(=O)Nc2cc3c(cc2C(C)=O)OCO3)cc1	12.1*	-15.5	-14.5	·	0.1
COc1cccc(S(=O)(=O)N(C)C[C@@H]2Oc3cc(C#CCC(C)C)ccc3S(=O)(=O)N([C@H](C)CO)C[C@H]2C)c1	-2.6	71.0*[16.7 µM]	5.5	0.3	0.9
C/C(=N\NC(=O)c1ccc(CSc2nncn2C)cc1)c1cccs1	1.1	-2.3	-4.9	0.1	43.3*
CCNC(=O)C[C@H]1C=C[C@H](NC(=O)NC2CCCCC2)[C@@H](CO)O1	-1.5	-1.6[16.7 µM]	-7.3	0.2	-0.5
O=C(c1ccc(S(=O)(=O)Nc2ccc(F)cc2)cc1)N1CCN(c2ccccn2)CC1	-2.0	12.6	-2.8	·	42.9*
COc1cc2c(cc1OC)C(c1ccc(-c3ccc(Cl)c(Cl)c3)o1)=NCC2	·	82.8*	·	·	·
C[C@H](CO)N1C[C@H](C)[C@@H](CN(C)C)Oc2cc(C#CC3CCCCC3)ccc2S1(=O)=O	1.6	27.0[16.7 µM]	-18.2	0.5	0.1
COc1ccc(N2CCN(C(=O)C3CCC(Cn4c(=S)[nH]c5ccccc5c4=O)CC3)CC2)cc1 (stereo not given)	·	73.8*	·	·	·
COc1ccc(CSc2nncn2C)cc1F	-2.7	60.4*	-2.3	·	0.0
Cn1cc(Cl)c(C(=O)NC(=S)Nc2sc3c(c2C#N)CCCCC3)n1	-4.0	-42.0	2.7	·	51.8*
O=C(C[C@@H]1CC[C@H]2[C@@H](COC[C@@H](O)CN2C(=O)c2ccccc2)O1)N1CCc2ccccc2C1	0.1	·	-31.2	-0.1	0.1
SMILES	CFTR F508del cor	Env fusion inh	S100A4 MyoIIA	E-sel inducer	FGF22 binding
COc1cc(-c2cc(=O)c3c(O)cc(O)cc3o2)cc(OC)c1OC	-4.6	·	-0.2	·	0.1
CC[C@@]12C(=O)N(c3cccc(F)c3)C(=O)N1[C@H](c1ccc(OC)cc1)[C@@H]1C(=O)N(C(C)(C)C)C(=O)[C@@H]12	-0.2	-25.3	-5.4	-0.2	-0.1
CCCN1[C@@H]2c3ccc(C4=CCCC4)c(=O)n3C[C@@H]2[C@@H](CO)[C@@H]1C(=O)NC1Cc2ccccc2C1	2.0	·	-3.7	0.1	·
Cn1ncc2c(=O)n(/N=C/c3ccccc3)cnc21	-1.6	0.2	-1.7	·	43.7*
Nc1sc(-c2ccccc2)cc1-c1n[nH]c(=S)n1C1CCCCC1	13.0*	-136.5	0.2	1.1	-0.4
C[C@H](CO)N1C[C@H](C)[C@@H](CN(C)C)OCCCC[C@H](C)Oc2ccc(NS(=O)(=O)c3ccccc3)cc2C1=O	-3.5	-5.6[16.7 µM]	·	-0.3	·
C[C@H](CO)N1C[C@H](C)[C@H](CN(C)C(=O)Nc2ccc(C(F)(F)F)cc2)OCCCC[C@H](C)Oc2ccc(N(C)C)cc2C1=O	5.8	8.7[16.7 µM]	·	0.0	·
CO[C@H](CN(C)S(=O)(=O)c1cccc(Cl)c1)[C@H](C)CN([C@H](C)CO)S(=O)(=O)c1ccc(Cl)cc1	0.2	45.1[16.7 µM]	20.5	0.1	-0.3
O=C(NNC(=O)c1ccncc1)Nc1ccccc1	0.6	-0.5	2.2	0.4	0.2
Cc1ccc(NC(=O)CSc2nc(N)cc(=O)[nH]2)cc1S(=O)(=O)N1CCOCC1	-0.4	5.7	0.7	0.9	-0.2
O=C(C1CCC1)N1CC2(C1)[C@H](c1ccccc1)[C@H](CO)N2CCC(F)(F)F	0.5	·	8.2	0.0	·
O=C(O)c1ccccc1C(=O)N1CCc2c([nH]c3ccccc23)C1C(F)(F)F (stereo not given)	-0.3	-2.5	-1.5	4.5	-0.1
N#C/C(=C/c1ccc(F)cc1)C(N)=S	-2.0	7.1	3.8	·	0.2
CCOC(=O)[C@]12CCC=C1N(CCC1=CCCCC1)C(=O)[C@H](CC(=O)NCCc1ccccc1OC)C2	1.2	-2.5	-14.7	180.4*	-0.2
O=C(C[C@@H]1C[C@@H]2c3cc(NC(=O)CC4CC4)ccc3O[C@@H]2[C@H](CO)O1)NCc1ccc2c(c1)OCO2	-2.4	-3.3[16.7 µM]	2.5	-0.3	-0.6
CO[C@@H](CN(C)S(=O)(=O)c1ccc(Cl)cc1)[C@@H](C)CN([C@@H](C)CO)S(=O)(=O)c1cccc(Cl)c1	3.0	43.4[16.7 µM]	8.7	-0.1	0.3
Cc1nn(-c2nc3ccccc3[nH]2)c(=O)c2ccccc12	-1.3	71.5*	-3.6	1.0	·
Cc1noc(C)c1S(=O)(=O)N(C)C[C@H]1Oc2ccc(NC(=O)CCN3CCOCC3)cc2CC(=O)N([C@@H](C)CO)C[C@H]1C	-2.1	·	-4.8	-8.2	-0.1
Cc1c(C(=O)N2CCN(S(=O)(=O)c3ccccc3)CC2)oc2ccccc12	-2.7	49.5	-1.4	0.0	0.5
